Data: ChEMBL document CHEMBL1140516, “Dual-acting agents that possess reversing resistance and anticancer activities: Design, synthesis, MES-SA/Dx5 cell assay, and SAR of Benzyl 1,2,3,5,11,11a-hexahydro-3,3-dimethyl-1-oxo-6H-imidazo[3',4':1,2]pyridin[3,4-b]indol-2-substitutedacetates” (Bioorg Med Chem, 2007)
pIC50: −log10 of the molar value.

What was measured:
[1] = Growth inhibition of doxorubicin-resistant human MES-SA/Dx5 cells at 1.0 uM after 48 hrs by MTT assay; assay type: functional; conditions: MES-SA/Dx5, 48 h
In short: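 Exponential-phase MES-SA/Dx5 cells were seeded at 1×10^5/mL in McCoy's 5A with 10% FCS and penicillin/streptomycin on poly-L-lysine-coated wells and preincubated 4 h at 37 °C under 5% CO2. Compound was added in medium as a 1 µmol/L solution and cells were grown 48 h. In the MTT read-out, DMSO-dissolved formazan absorbance was measured. Inhibition% = 1 − (drug−blank)/(control−blank), with untreated cells as control and a cell-free blank.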

[2] = Growth inhibition of doxorubicin-resistant human MES-SA/Dx5 cells after 48 hrs by MTT assay; assay type: functional, cell-based; conditions: MES-SA/Dx5, 48 h
In short: (§1)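 MES-SA or MES-SA/Dx5 cells in exponential growth were seeded at 1×10^5/mL in McCoy's 5A with 10% FCS, penicillin and streptomycin on poly-L-lysine-coated plates and held 4 h at 37 °C, 5% CO2. Doxorubicin was then added at final 0.04–10.00 µM (serial halving) for 48 h. Read-out was MTT, with dried formazan dissolved in DMSO and absorbance read. Survival% = (treated−blank)/(control−blank), and IC50 was taken from the survival–concentration plot.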

[3] = Growth inhibition of doxorubicin-sensitive human MES-SA cells after 48 hrs by MTT assay; assay type: functional, cell-based; in short: as §1

Structure (SMILES) | inhibition at 1 µM [1] [%] | pIC50 [2] | pIC50 [3]
CC1(C)N2Cc3[nH]c4ccccc4c3C[C@H]2C(=O)N1[C@@H](Cc1ccccc1)C(=O)OCc1ccccc1 | 31.2 | – | –
CC1(C)N2Cc3[nH]c4ccccc4c3C[C@H]2C(=O)N1[C@@H](CCC(=O)OCc1ccccc1)C(=O)OCc1ccccc1 | 13.4 | – | –
CCC(C)[C@@H](C(=O)OCc1ccccc1)N1C(=O)[C@@H]2Cc3c([nH]c4ccccc34)CN2C1(C)C (stereo partly specified) | 0 | – | –
CC1(C)N2Cc3[nH]c4ccccc4c3C[C@H]2C(=O)N1[C@@H](Cc1ccc(O)cc1)C(=O)OCc1ccccc1 | 0 | – | –
CC1(C)N2Cc3[nH]c4ccccc4c3C[C@H]2C(=O)N1[C@@H](CCC(N)=O)C(=O)OCc1ccccc1 | 0 | – | –
CC1(C)N2Cc3[nH]c4ccccc4c3C[C@H]2C(=O)N1[C@@H](CC(=O)OCc1ccccc1)C(=O)OCc1ccccc1 | 31.2 | – | –
CC1(C)N(CC(=O)OCc2ccccc2)C(=O)[C@@H]2Cc3c([nH]c4ccccc34)CN21 | 0 | – | –
CC(C)C[C@@H](C(=O)OCc1ccccc1)N1C(=O)[C@@H]2Cc3c([nH]c4ccccc34)CN2C1(C)C | 38.9 | – | –
C[C@@H](C(=O)OCc1ccccc1)N1C(=O)[C@@H]2Cc3c([nH]c4ccccc34)CN2C1(C)C | 0 | – | –
CC1(C)N2Cc3[nH]c4ccccc4c3C[C@H]2C(=O)N1[C@@H](CCCCNC(=O)OCc1ccccc1)C(=O)OCc1ccccc1 | 0 | – | –
CC1(C)N2Cc3[nH]c4ccccc4c3C[C@H]2C(=O)N1[C@@H](CC(N)=O)C(=O)OCc1ccccc1 | 0 | – | –
CC1(C)N2Cc3[nH]c4ccccc4c3C[C@H]2C(=O)N1[C@@H](Cc1c[nH]c2ccccc12)C(=O)OCc1ccccc1 | 0 | – | –
CC(C)[C@@H](C(=O)OCc1ccccc1)N1C(=O)[C@@H]2Cc3c([nH]c4ccccc34)CN2C1(C)C | 0 | – | –
COc1cccc2c1C(=O)c1c(O)c3c(c(O)c1C2=O)C[C@@](O)(C(=O)CO)C[C@@H]3O[C@H]1C[C@H](N)[C@H](O)[C@H](C)O1 [DOXORUBICIN] | – | 5.81 | 6.46
CC1(C)N2Cc3[nH]c4ccccc4c3C[C@H]2C(=O)N1[C@@H](COCc1ccccc1)C(=O)OCc1ccccc1 | 0 | – | –
